In ChEMBL document CHEMBL1156601, “Aminomethylpiperazines as selective urotensin antagonists” (Bioorg Med Chem Lett, 2008):

Assays:
[1] = Displacement of [125I]hU-2 from human recombinant urotensin receptor expressed in HEK293 cells; format: cell-based
Method in brief: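 Radioligand binding with [125I]hU-II on membranes of HEK293 cells stably expressing recombinant human UT receptor. Ki given as the mean of at least two determinations (SD <±0.3 log units).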

[2] = biological target: Kappa-type opioid receptor (Homo sapiens, UniProt P41145); assay: Agonist activity at human kappa opioid receptor expressed in CHO-K1 cells by [35S]GTPgamma binding assay; format: functional, cell-based
Method in brief: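 Human κ-opioid receptor, membranes from BacMam-transduced CHO-K1 cells. Agonism read as [35S]GTPγS binding, detected by LEADseeker SPA. EC50 reported from a single run or as the mean of two runs (SD <±0.3 log units).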

[3] = Displacement of [125I]hU-2 from rat recombinant urotensin receptor expressed in HEK293 cells; format: cell-based
[4] = Antagonist activity at rat urotensin receptor in Sprague-Dawley rat thoracic aorta assessed as inhibition of urotensin-mediated contraction; format: functional
Method in brief: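 Isolated rat aortic rings were contracted via UT, and the test agent's inhibition of that contraction was measured. The value is reported as a Kb, the mean of two determinations ± SEM.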

Rattus norvegicus = organism: Rattus norvegicus; assay: Selectivity ratio of Kb for urotensin receptor in Sprague-Dawley rat thoracic aorta to Ki for rat recombinant urotensin receptor; format: tissue-based

Sequence of Kappa-type opioid receptor (P41145 whole entry): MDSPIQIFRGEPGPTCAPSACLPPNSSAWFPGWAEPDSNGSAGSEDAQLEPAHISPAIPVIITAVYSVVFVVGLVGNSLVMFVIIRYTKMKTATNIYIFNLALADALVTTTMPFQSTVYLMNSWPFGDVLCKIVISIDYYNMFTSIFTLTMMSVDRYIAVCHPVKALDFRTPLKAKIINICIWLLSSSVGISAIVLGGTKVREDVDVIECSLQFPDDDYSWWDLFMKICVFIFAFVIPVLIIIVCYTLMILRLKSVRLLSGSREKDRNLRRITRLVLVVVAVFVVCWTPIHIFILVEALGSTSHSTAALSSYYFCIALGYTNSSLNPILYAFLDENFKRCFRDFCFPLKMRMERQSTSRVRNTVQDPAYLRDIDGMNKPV

Molecule `COc1ccc(S(=O)(=O)N2CCN(C(=O)Cn3c(=O)oc4ccc(Cl)cc43)C(CN3CCCC3)C2)cc1OC` (configuration not stated) has a Ki [1] of 13 nM and an EC50 [2] of 320 nM.
For `CN(CC(=O)N1CCN(c2ccccc2)CC1CN1CCCC1)c1ccc(Cl)c(Cl)c1` (configuration not stated), the Ki [1] was 250 nM and the EC50 [2] was 1.3 nM.
Molecule `CN(CC(=O)N1CCN(S(=O)(=O)c2ccccc2)CC1CN1CCCC1)c1ccc(Cl)c(Cl)c1` (configuration not stated) has a Ki [1] of 20 nM and an EC50 [2] of 250 nM.
Molecule `O=C(O)c1ccc(S(=O)(=O)N2CCN(C(=O)Cn3c(=O)oc4ccc(Cl)cc43)C(CN3CCCC3)C2)cc1` (configuration not stated) has a Ki [1] of 25 nM, an EC50 [2] of 2000 nM and a Ki [3] of 32 nM. It also gave a Kb [4] of 81.8 nM and a Ratio (Rattus norvegicus) of 2.6.
For `CN(CC(=O)N1CCN(C(=O)c2cccc(Cl)c2)CC1CN1CCCC1)c1ccc(Cl)c(Cl)c1` (configuration not stated), the Ki [1] was 130 nM and the EC50 [2] was over 10000 nM.
Molecule `O=C(Cc1cccc2ccccc12)N1CCN(c2ccccc2)CC1CN1CCCC1` (configuration not stated) has a Ki [1] of 320 nM and an EC50 [2] of 1.6 nM.
For `O=C(Cn1c(C(F)(F)F)nc2ccccc21)N1CCN(c2ccccc2)CC1CN1CCCC1` (configuration not stated), the Ki [1] was 79 nM.
Molecule `CN(CC(=O)N1CCN(C(=O)Nc2ccccc2)CC1CN1CCCC1)c1ccc(Cl)c(Cl)c1` (configuration not stated) has a Ki [1] of 790 nM and an EC50 [2] of 4000 nM.
`O=C(Cn1c(=O)oc2ccccc21)N1CCN(c2ccccc2)CC1CN1CCCC1` (configuration not stated) showed a Ki [1] of 130 nM and an EC50 [2] of 400 nM.
`O=C(Cn1c(=O)oc2ccc(Cl)cc21)N1CCN(S(=O)(=O)c2ccccc2)CC1CN1CCCC1` (configuration not stated) showed a Ki [1] of 20 nM and an EC50 [2] of 790 nM.
In the case of `O=C(Cn1c(=O)oc2ccc(Cl)cc21)N1CCN(S(=O)(=O)c2ccccc2Br)CC1CN1CCCC1` (configuration not stated), the Ki [1] is reported as 8 nM, the EC50 [2] is reported as 2000 nM and the Kb [4] is reported as 52.8 nM.
With `O=C(Cn1c(=O)oc2ccc(Cl)cc21)N1CCN(S(=O)(=O)c2cc(C(F)(F)F)ccc2Cl)CC1CN1CCCC1` (configuration not stated) the Ki [1] was 13 nM and the EC50 [2] was 1000 nM.
`CN(CC(=O)N1CCN(C(=O)c2ccc(C#N)cc2)CC1CN1CCCC1)c1ccc(Cl)c(Cl)c1` (configuration not stated) gave a Ki [1] of 1300 nM and an EC50 [2] of 3200 nM.
`COc1ccc(S(=O)(=O)N2CCN(C(=O)Cn3c(=O)oc4ccc(Cl)cc43)C(CN3CCCC3)C2)cc1` (configuration not stated) gave a Ki [1] of 25 nM and an EC50 [2] of 2000 nM.
`CN(CC(=O)N1CCN(S(=O)(=O)c2ccc(Cl)cc2)CC1CN1CCCC1)c1ccc(Cl)c(Cl)c1` (configuration not stated) gave a Ki [1] of 100 nM and an EC50 [2] of 790 nM.
With `COc1cccc(S(=O)(=O)N2CCN(C(=O)CN(C)c3ccc(Cl)c(Cl)c3)C(CN3CCCC3)C2)c1` (configuration not stated) the Ki [1] was 79 nM and the EC50 [2] was 79 nM.
In the case of `N#Cc1cccc(S(=O)(=O)N2CCN(C(=O)Cn3c(=O)oc4ccc(Cl)cc43)C(CN3CCCC3)C2)c1` (configuration not stated), the Ki [1] is reported as 10 nM and the EC50 [2] is reported as 630 nM.
Molecule `CN(CC(=O)N1CCN(C(=O)c2ccncc2)CC1CN1CCCC1)c1ccc(Cl)c(Cl)c1` (configuration not stated) has a Ki [1] of 100 nM and an EC50 [2] of 630 nM.
Work on `COc1ccc(Br)cc1S(=O)(=O)N1CCN(C(=O)Cn2c(=O)oc3ccc(Cl)cc32)C(CN2CCCC2)C1` (configuration not stated) yielded a Ki [1] of 130 nM and an EC50 [2] of 790 nM.
With `CN(CC(=O)N1CCN(c2cccc(Cl)c2)CC1CN1CCCC1)c1ccc(Cl)c(Cl)c1` (configuration not stated) the Ki [1] was 63 nM and the EC50 [2] was 4 nM.
With `O=C(O)c1ccc(S(=O)(=O)N2CCN(C(=O)Cn3c(=O)oc4ccc(Cl)cc43)C(CN3CCCC3)C2)cc1O` (configuration not stated) the Ki [1] was 13 nM, the EC50 [2] was 7900 nM and the Ki [3] was 8 nM. The Kb [4] was 10 nM and the Ratio (Rattus norvegicus) was 1.3.
Molecule `CN(CC(=O)N1CCN(S(=O)(=O)c2ccc(F)c(F)c2)CC1CN1CCCC1)c1ccc(Cl)c(Cl)c1` (configuration not stated) has a Ki [1] of 130 nM and an EC50 [2] of 400 nM.
Molecule `CN(CC(=O)N1CCN(C(=O)c2ccccc2)CC1CN1CCCC1)c1ccc(Cl)c(Cl)c1` (configuration not stated) has a Ki [1] of 200 nM and an EC50 [2] of 7900 nM.
`COc1cccc(S(=O)(=O)N2CCN(C(=O)Cn3c(=O)oc4ccc(Cl)cc43)C(CN3CCCC3)C2)c1` (configuration not stated) showed a Ki [1] of 25 nM and an EC50 [2] of 320 nM.
For `CC(=O)Nc1ccc(S(=O)(=O)N2CCN(C(=O)Cn3c(=O)oc4ccc(Cl)cc43)C(CN3CCCC3)C2)cc1` (configuration not stated), the Ki [1] was 2.5 nM, the EC50 [2] was 1300 nM and the Ki [3] was 4 nM. It also gave a Kb [4] of 13.1 nM and a Ratio (Rattus norvegicus) of 3.3.
Molecule `O=C(Cn1c(=O)oc2ccccc21)N1CCN(S(=O)(=O)c2ccccc2)CC1CN1CCCC1` (configuration not stated) has a Ki [1] of 500 nM and an EC50 [2] of 1000 nM.
Work on `COc1cccc(N2CCN(C(=O)CN(C)c3ccc(Cl)c(Cl)c3)C(CN3CCCC3)C2)c1` (configuration not stated) yielded a Ki [1] of 50 nM and an EC50 [2] of 3.2 nM.
With `O=C(Cc1csc2ccc(Cl)cc12)N1CCN(c2ccccc2)CC1CN1CCCC1` (configuration not stated) the Ki [1] was 63 nM and the EC50 [2] was 2 nM.
With `COc1ccc(C(=O)N2CCN(C(=O)CN(C)c3ccc(Cl)c(Cl)c3)C(CN3CCCC3)C2)cc1OC` (configuration not stated) the Ki [1] was 400 nM and the EC50 [2] was over 10000 nM.
For `CN(CC(=O)N1CCN(S(C)(=O)=O)CC1CN1CCCC1)c1ccc(Cl)c(Cl)c1` (configuration not stated), the Ki [1] was 100 nM and the EC50 [2] was 3 nM.
For `CN(CC(=O)N1CCN(S(=O)(=O)c2cccc(Cl)c2)CC1CN1CCCC1)c1ccc(Cl)c(Cl)c1` (configuration not stated), the Ki [1] was 160 nM and the EC50 [2] was 200 nM.
Molecule `CN(CC(=O)N1CCN(c2ccc(F)c(F)c2)CC1CN1CCCC1)c1ccc(Cl)c(Cl)c1` (configuration not stated) has a Ki [1] of 100 nM and an EC50 [2] of 6.3 nM.
With `COc1ccc(S(=O)(=O)N2CCN(C(=O)Cn3c(=O)oc4ccc(Cl)cc43)C(CN3CCCC3)C2)c(Br)c1OC` (configuration not stated) the Ki [1] was 1.6 nM, the EC50 [2] was 1300 nM and the Ki [3] was 10 nM. It also gave a Kb [4] of 14.2 nM and a Ratio (Rattus norvegicus) of 1.4.
`CN(CC(=O)N1CCCCC1CN1CCCC1)c1ccc(Cl)c(Cl)c1` (configuration not stated) showed a Ki [1] of 500 nM and an EC50 [2] of 3 nM.
`O=C(Cn1c(=O)oc2ccc(Cl)cc21)N1CCN(S(=O)(=O)c2cccc(C(F)(F)F)c2)CC1CN1CCCC1` (configuration not stated) gave a Ki [1] of 50 nM and an EC50 [2] of 2000 nM.
